2 molecules from ChEMBL document CHEMBL2203173 (J Med Chem, 2012) can be followed below.

In data set [1] the test system is Mus musculus. As to the kind of experiment: Toxicity in BALB/c nu/nu mouse xenografted with human DMS53 cells assessed as change in spleen weight at 7.5 mg/kg, po administered for 3 times a week measured after 20 days. In kind it is organism-based, DMS-53. More on the design: dose 7.5 mg/kg, route oral. To be noted: in vivo, 480 h. The gist of the method: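 DMS-53 xenograft nude mice were gavaged 3 times/week in 30% propylene glycol/saline vehicle for 20 days and then sacrificed. Organ weights and histology of spleen, kidney, liver, heart, lungs and brain were compared with vehicle controls. n = 6-11 mice/condition.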
(In general: In xenograft studies the graft and the host belong to different species.)

In data set [2] the test system is Mus musculus. As to the kind of experiment: Toxicity in BALB/c nu/nu mouse xenografted with human DMS53 cells assessed as change in heart weight at 7.5 mg/kg, po administered for 3 times a week measured after 20 days. In kind it is organism-based, DMS-53. The arrangement: dose 7.5 mg/kg, route oral. Particulars: in vivo, 480 h. The method, boiled down:
(§1)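 Nude mice bearing DMS-53 xenografts gavaged 3 times/week for 20 days, vehicle 30% propylene glycol/saline, vehicle controls, n = 6-11 mice/condition. Sacrifice on day 20. Organ weights and hematological indices recorded. Spleen, kidney, liver, heart, lungs and brain examined histologically, hearts stained with Gomori Trichrome for fibrosis.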

Data set [3] concerns Mus musculus. The data set can be described thus: Toxicity in BALB/c nu/nu mouse xenografted with human DMS53 cells assessed as change in hematopoetic cells in splenic red pulp at 6 mg/kg, iv administered for 5 days a week measured after 21 days by hematoxylin and eosin staining method. More on the design: dose 6 mg/kg, route intravenous. In kind it is organism-based, DMS-53. Particulars: in vivo, 504 h. The gist of the method: (§2)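 DMS-53 xenografts in nude mice; dosing started at 100 mm3 tumor volume. Agents given iv via tail vein, 5 days/week for 21 days, vehicle 30% propylene glycol/saline, vehicle-treated controls. Mice sacrificed day 21. Body and organ weights and hematological indices recorded. Spleen, kidney, liver, heart, lungs and brain were stained with H&E, Perls' and Gomori Trichrome and read by an independent veterinary pathologist.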

Data set [4] has as its system Mus musculus. As to the kind of experiment: Cardiotoxicity in BALB/c nu/nu mouse xenografted with human DMS53 cells at 3 mg/kg, iv administered for 5 days a week measured after 21 days. To be noted: in vivo, 504 h. The arrangement: dose 3 mg/kg, route intravenous. Type of data set: toxicity, organism-based, DMS-53. The method, boiled down:
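DMS-53 xenograft nude mice given agents iv by tail vein 5 days/week in 30% propylene glycol/saline for 21 days. At sacrifice, heart sections were stained with Gomori Trichrome to detect fibrosis. Spleen, kidney, liver, heart, lungs and brain were also stained with H&E and Perls' and examined by an independent veterinary pathologist.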

Data set [5] has as its system Mus musculus. The data set can be described thus: Toxicity in BALB/c nu/nu mouse xenografted with human DMS53 cells assessed as body weight change at 20 mg/kg, po administered for 3 times a week measured after 20 days. To be noted: in vivo, 480 h. More on the design: dose 20 mg/kg, route oral. In kind it is organism-based, DMS-53. The method, boiled down:
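DMS-53 xenograft nude mice dosed by oral gavage 3 times/week in 30% propylene glycol/saline, with vehicle controls. Average body weight recorded during 20 days of treatment. n = 6–11 mice/condition, mean ± SD.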

The subject of data set [6] is Mus musculus. As to the kind of experiment: Toxicity in BALB/c nu/nu mouse xenografted with human DMS53 cells assessed as change in reticulocyte count at 3 mg/kg, iv administered for 5 days a week measured after 21 days. Type of data set: organism-based, DMS-53. The arrangement: dose 3 mg/kg, route intravenous. Particulars: in vivo, 504 h. The method, boiled down: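 Nude mice carrying DMS-53 xenografts (treatment from 100 mm3) received iv tail-vein doses in 30% propylene glycol/saline, 5 days/week for 21 days. Hematological indices (RBC, hemoglobin, hematocrit, reticulocytes, WBC, platelets) were then compared with vehicle controls.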

Data set [7] concerns Mus musculus. As to the kind of experiment: Toxicity in BALB/c nu/nu mouse xenografted with human DMS53 cells assessed as hepatocellular necrosis at 0.75 mg/kg, iv administered for 5 days a week measured after 21 days by hematoxylin and eosin staining method. Type of data set: organism-based, DMS-53. To be noted: in vivo, 504 h. The arrangement: dose 0.75 mg/kg, route intravenous. The gist of the method:
(§3)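 Nude mice with DMS-53 xenografts dosed by tail-vein iv injection in 30% propylene glycol/saline, starting at 100 mm3 tumour volume, 5 days/week for 21 days. Spleen, kidney, liver, heart, lungs and brain were stained with H&E, Perls' (Fe loading) and Gomori Trichrome (fibrosis) by standard methods, and an independent veterinary pathologist examined them.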

The subject of data set [8] is Mus musculus. As to the kind of experiment: Toxicity in human DMS53 cells xenografted BALB/c nu/nu mouse assessed as change in organ weight at 6 mg/kg, iv administered for 5 days a week measured after 21 days. More on the design: dose 6 mg/kg, route intravenous. In kind it is organism-based, DMS-53. Particulars: in vivo, 504 h. The gist of the method: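 DMS-53 xenograft-bearing nude mice, treatment started at 100 mm3 tumour volume: iv tail-vein dosing in 30% propylene glycol/saline, 5 days/week for 21 days. Organs were weighed at sacrifice and compared with vehicle-control mice.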

The subject of data set [9] is Mus musculus. The data set can be described thus: Toxicity in BALB/c nu/nu mouse xenografted with human DMS53 cells assessed as change in RBC count at 7.5 mg/kg, po administered for 3 times a week measured after 20 days. The arrangement: dose 7.5 mg/kg, route oral. Type of data set: organism-based, DMS-53. Particulars: in vivo, 480 h.
Data set [10] relates to Mus musculus. As to the kind of experiment: Toxicity in BALB/c nu/nu mouse xenografted with human DMS53 cells assessed as change in RBC count at 10 mg/kg, po administered for 3 times a week measured after 20 days. In kind it is organism-based, DMS-53. More on the design: dose 10 mg/kg, route oral. Particulars: in vivo, 480 h.
The subject of data set [11] is Mus musculus. The data set can be described thus: Toxicity in BALB/c nu/nu mouse xenografted with human DMS53 cells assessed as hepatocellular fibrosis at 3 mg/kg, iv administered for 5 days a week measured after 21 days by hematoxylin and eosin staining method. In kind it is organism-based, DMS-53. Particulars: in vivo, 504 h. The arrangement: dose 3 mg/kg, route intravenous. The method, boiled down:
as §3

Data set [12] has as its system Mus musculus. As to the kind of experiment: Toxicity in BALB/c nu/nu mouse xenografted with human DMS53 cells assessed as change in lung weight at 10 mg/kg, po administered for 3 times a week measured after 20 days. More on the design: dose 10 mg/kg, route oral. Type of data set: organism-based, DMS-53. To be noted: in vivo, 480 h. The method, boiled down:
as §1

In data set [13] the test system is Mus musculus. The data set can be described thus: Toxicity in BALB/c nu/nu mouse xenografted with human DMS53 cells assessed as hepatocellular fibrosis at 6 mg/kg, iv administered for 5 days a week measured after 21 days by hematoxylin and eosin staining method. In kind it is organism-based, DMS-53. To be noted: in vivo, 504 h. The arrangement: dose 6 mg/kg, route intravenous. The gist of the method:
as §3

Data set [14] concerns Mus musculus. As to the kind of experiment: Toxicity in BALB/c nu/nu mouse xenografted with human DMS53 cells assessed as change in brain histology at 3 mg/kg, iv administered for 5 days a week measured after 21 days by hematoxylin and eosin staining method. In kind it is organism-based, DMS-53. More on the design: dose 3 mg/kg, route intravenous. Particulars: in vivo, 504 h. The method, boiled down:
as §2

The subject of data set [15] is Mus musculus. The data set can be described thus: Toxicity in BALB/c nu/nu mouse xenografted with human DMS53 cells assessed as change in RBC count at 8 mg/kg, iv administered for 5 days a week measured after 21 days. In kind it is organism-based, DMS-53. More on the design: dose 8 mg/kg, route intravenous. To be noted: in vivo, 504 h.
Data set [16] relates to Mus musculus. The data set can be described thus: Toxicity in BALB/c nu/nu mouse xenografted with human DMS53 cells assessed as change in brain histology at 4 mg/kg, iv administered for 5 days a week measured after 21 days by hematoxylin and eosin staining method. Type of data set: organism-based, DMS-53. More on the design: dose 4 mg/kg, route intravenous. To be noted: in vivo, 504 h. The method, boiled down:
as §2

The test system of data set [17] is Mus musculus. The data set can be described thus: Toxicity in BALB/c nu/nu mouse xenografted with human DMS53 cells assessed as vacuolation at 4 mg/kg, iv administered for 5 days a week measured after 21 days by hematoxylin and eosin staining method. In kind it is organism-based, DMS-53. The arrangement: dose 4 mg/kg, route intravenous. To be noted: in vivo, 504 h. The method, boiled down:
as §3

Data set [18] concerns Mus musculus. The data set can be described thus: Toxicity in BALB/c nu/nu mouse xenografted with human DMS53 cells assessed as change in brain histology at 8 mg/kg, iv administered for 5 days a week measured after 21 days by hematoxylin and eosin staining method. Type of data set: organism-based, DMS-53. More on the design: dose 8 mg/kg, route intravenous. Particulars: in vivo, 504 h. The gist of the method: as §2

For data set [19], the system named is Mus musculus. As to the kind of experiment: Toxicity in BALB/c nu/nu mouse xenografted with human DMS53 cells assessed as change in hematopoetic cells in splenic red pulp at 4 mg/kg, iv administered for 5 days a week measured after 21 days by hematoxylin and eosin staining method. To be noted: in vivo, 504 h. The arrangement: dose 4 mg/kg, route intravenous. In kind it is organism-based, DMS-53. The gist of the method: as §2

The test system of data set [20] is Mus musculus. The data set can be described thus: Toxicity in BALB/c nu/nu mouse xenografted with human DMS53 cells assessed as change in hemoglobin level at 8 mg/kg, iv administered for 5 days a week measured after 21 days. In kind it is organism-based, DMS-53. More on the design: dose 8 mg/kg, route intravenous. To be noted: in vivo, 504 h. The gist of the method: as §2

The test system of data set [21] is Mus musculus. The data set can be described thus: Toxicity in BALB/c nu/nu mouse xenografted with human DMS53 cells assessed as change in RBC count at 4 mg/kg, iv administered for 5 days a week measured after 21 days. In kind it is organism-based, DMS-53. More on the design: dose 4 mg/kg, route intravenous. Particulars: in vivo, 504 h.
Data set [22] relates to Mus musculus. As to the kind of experiment: Toxicity in BALB/c nu/nu mouse xenografted with human DMS53 cells assessed as change in heart weight at 20 mg/kg, po administered for 3 times a week measured after 20 days. The arrangement: dose 20 mg/kg, route oral. Particulars: in vivo, 480 h. Type of data set: organism-based, DMS-53. The gist of the method:
as §1

In data set [23] the test system is Mus musculus. The data set can be described thus: Toxicity in BALB/c nu/nu mouse xenografted with human DMS53 cells assessed as hepatocellular necrosis at 4 mg/kg, iv administered for 5 days a week measured after 21 days by hematoxylin and eosin staining method. Type of data set: organism-based, DMS-53. The arrangement: dose 4 mg/kg, route intravenous. Particulars: in vivo, 504 h. The method, boiled down: as §3

In the case of `CCN(C)C(=S)NN=C(c1ccccn1)c1ccccn1.Cl`, the Activity result with Mus musculus [1] is “Toxic”; in the data set on Mus musculus [2] it was “Non-toxic”; in the data set with Mus musculus [3] it was “Non-toxic”; with Mus musculus [4] it was “Non-toxic”; in the data set with Mus musculus [5] it was “Non-toxic”; in the data set on Mus musculus [6], “Non-toxic”. In addition, the Activity entry with Mus musculus [7] is given as “Non-toxic”; in the data set on Mus musculus [8], “Toxic”; in the data set on Mus musculus [9], “Non-toxic”; with Mus musculus [10] it was “Toxic”; in the data set on Mus musculus [11], “Non-toxic”; in the data set with Mus musculus [12] it was “Toxic”. The Activity entry in the data set on Mus musculus [13] and with Mus musculus [14] was “Non-toxic” each time.
Turning to `CN(C(=S)NN=C(c1ccccn1)c1ccccn1)C1CCCCC1.Cl`, the Activity entry with Mus musculus [15] is “Toxic”; in the data set on Mus musculus [16], “Non-toxic”; with Mus musculus [17], “Non-toxic”; in the data set on Mus musculus [18], “Non-toxic”; in the data set on Mus musculus [19], “Non-toxic”; in the data set on Mus musculus [20], “Toxic”. Moreover, the Activity entry in the data set with Mus musculus [21], in the data set with Mus musculus [22] and with Mus musculus [23] was “Non-toxic” throughout.
